Consider 17 compounds from publication PMC11809490 (RSC Advances, 2025).

Type in all cases: cell-based, human
The test system of one data set is MIAPACA. The experiment in a line: MTT assay, cytotoxicity. The note with it: read-out: IC50 MIAPACA, 48 h treatment, 0.1-40 μM. In outline:
(§1)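 Cells in medium with 10% FBS, streptomycin and penicillin; 5000 cells per well. After 12 h, test compounds added at 0.1–40 μM, with 0.1% DMSO as vehicle, for 48 h. Then serum-free medium and MTT (5 mg mL−1) at 4:1 for 4 h at 37 °C. Formazan dissolved in DMSO, absorbance at 570 nm, normalized to DMSO control. IC50 from sigmoidal variable-slope nonlinear regression.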
For orientation: Tetrazolium dyes change colour on reduction, which living cells bring about.

A further data set has as its system PC3. The experiment in a line: MTT assay, cytotoxicity. The settings on record: read-out: IC50 PC3. The essentials:
as §1

For the next data set, the system named is 22Rv1. Nature of the data set: MTT assay, cytotoxicity. The note with it: read-out: IC50 22Rv1. In outline: as §1
The subject of the next data set is MCF7. Nature of the data set: MTT assay, cytotoxicity. The note with it: read-out: IC50 MCF7. In outline:
as §1

Another data set concerns C4-2. The experiment in a line: MTT assay, cytotoxicity.
A further data set deals with HEK293. Nature of the data set: MTT assay, cytotoxicity to normal cells. The note with it: read-out: IC50 HEK293. In outline:
as §1

For data set [1], the system named is prostate, breast, epithelial cancer cells. Nature of the data set: MTT assay, all tested cancer cell lines together. In outline:
as §1

[2] abbreviates: read-out: IC50 C4-2, MTT, 48 h treatment, 0.1-40 μM.
Setting [3] is: normal human kidney cells, MTT, 48 h.
Where [4] appears, read: Homo sapiens, C4-2, 48 h, read-out: IC50 C4-2, MTT, 48 h treatment, 0.1-40 μM.

Like-named read-outs stand apart in the source and are kept apart here.

As a reminder, the IC50 is the midpoint of a concentration-inhibition curve. “2-(5-Isopropoxy-1H-indole-3-carbonyl)-3-(1-methyl-1H-indol-3-yl)acrylonitrile [21m]”: the IC50 was 1.6 µM in the data set with MIAPACA; 11.7 µM in the data set on PC3 (MTT, 48 h treatment, 0.1-40 μM); 16.4 µM with 22Rv1 (MTT, 48 h treatment, 0.1-40 μM); 2.98 µM with MCF7 (MTT, 48 h treatment, 0.1-40 μM); 17.6 µM with C4-2 (setting [2]); more than 40 µM with HEK293 (setting [3]).

Turning to “3-(1-Ethyl-1H-indol-3-yl)-2-(5-isopropoxy-1H-indole-3-carbonyl)acrylonitrile [21l]”, the IC50 with MIAPACA was determined as 37.6 µM; in the data set on PC3 (MTT, 48 h treatment, 0.1-40 μM) it was 4.6 µM; with 22Rv1 (MTT, 48 h treatment, 0.1-40 μM), 2.5 µM; with MCF7 (MTT, 48 h treatment, 0.1-40 μM), 7.95 µM; with C4-2 (setting [2]), 26.4 µM; in the data set on HEK293 (setting [3]), 37.9 µM.

Turning to `CCn1cc(/C=C(\C#N)C(=O)c2c[nH]c3ccccc23)c2ccccc21` [21a, (E)-3-(1-Ethyl-1H-indol-3-yl)-2-(1H-indole-3-carbonyl)acrylonitrile], the IC50 with PC3 (Homo sapiens, PC-3, 48 h) is 13 µM; in the data set with 22Rv1 (Homo sapiens, 22Rv1, 48 h), more than 40 µM; with MCF7 (Homo sapiens, MCF7, 48 h) it was 10.2 µM; in the data set on C4-2 (setting [4]), 3.9 µM; with HEK293 (Homo sapiens, HEK293, 48 h), more than 40 µM.

With `N#CC(=Cc1cn(Cc2ccc(Cl)cc2)c2ccccc12)C(=O)c1c[nH]c2ccccc12` [21b, 3-(1-(4-Chlorobenzyl)-1H-indol-3-yl)-2-(1H-indole-3-carbonyl)acrylonitrile], the IC50 in the data set with PC3 (Homo sapiens, PC-3, 48 h) turned out to be 10.6 µM; with 22Rv1 (Homo sapiens, 22Rv1, 48 h), 21.5 µM; in the data set on MCF7 (Homo sapiens, MCF7, 48 h) it was 6.9 µM; in the data set with C4-2 (setting [4]), 13.5 µM; with HEK293 (Homo sapiens, HEK293, 48 h), 40 µM. Also, in data set [1], the “cytotoxicity against the tested cancer cells, in words (SAR)” value (“cytotoxicity” below) was “moderate activity”.

Take `COc1ccc2[nH]cc(C(=O)C(C#N)=Cc3cn(C)c4ccccc34)c2c1` [21c, 2-(5-Methoxy-1H-indole-3-carbonyl)-3-(1-methyl-1H-indol-3-yl)acrylonitrile]: the IC50 in the data set with PC3 (Homo sapiens, PC-3, 48 h) is 15.5 µM; with 22Rv1 (Homo sapiens, 22Rv1, 48 h) it was 1.23 µM; in the data set with MCF7 (Homo sapiens, MCF7, 48 h), 25.3 µM; in the data set with C4-2 (setting [4]), 7.5 µM; with HEK293 (Homo sapiens, HEK293, 48 h) it was more than 40 µM.

With `CCn1cc(C=C(C#N)C(=O)c2c[nH]c3ccc(OC)cc23)c2ccccc21` [21d, 3-(1-Ethyl-1H-indol-3-yl)-2-(5-methoxy-1H-indole-3-carbonyl)acrylonitrile], the 50% inhibitory concentration (IC50) in the data set with PC3 (Homo sapiens, PC-3, 48 h) was more than 40 µM; with 22Rv1 (Homo sapiens, 22Rv1, 48 h), 25 µM; with MCF7 (Homo sapiens, MCF7, 48 h), 10.9 µM; in the data set on C4-2 (setting [4]) it was 8 µM; in the data set on HEK293 (Homo sapiens, HEK293, 48 h), 39.2 µM.

Turning to `COc1ccc2c(C(=O)C(C#N)=Cc3cn(C)c4ccccc34)c[nH]c2c1` [21e, 2-(6-Methoxy-1H-indole-3-carbonyl)-3-(1-methyl-1H-indol-3-yl)acrylonitrile], the 50% inhibitory concentration (IC50) in the data set with PC3 (Homo sapiens, PC-3, 48 h) is 7.61 µM; with 22Rv1 (Homo sapiens, 22Rv1, 48 h), 28 µM; in the data set on MCF7 (Homo sapiens, MCF7, 48 h), 12.5 µM; with C4-2 (setting [4]), 15.7 µM; with HEK293 (Homo sapiens, HEK293, 48 h), more than 40 µM. Also, in data set [1], the “cytotoxicity” value is “reduced activity”.

In the case of `CCn1cc(C=C(C#N)C(=O)c2c[nH]c3cc(OC)ccc23)c2ccccc21` [21f, 3-(1-Ethyl-1H-indol-3-yl)-2-(6-methoxy-1H-indole-3-carbonyl)acrylonitrile], the IC50 in the data set with PC3 (Homo sapiens, PC-3, 48 h) is 24 µM; in the data set with 22Rv1 (Homo sapiens, 22Rv1, 48 h), more than 40 µM; in the data set with MCF7 (Homo sapiens, MCF7, 48 h) it was 37 µM; in the data set on C4-2 (setting [4]) it was 12.5 µM; in the data set with HEK293 (Homo sapiens, HEK293, 48 h), 40 µM. Also, the “cytotoxicity” value in data set [1] was “reduced activity”.

For the compound `COc1ccc2c(C(=O)C(C#N)=Cc3cn(Cc4ccc(Cl)cc4)c4ccccc34)c[nH]c2c1` [21g, 3-(1-(4-Chlorobenzyl)-1H-indol-3-yl)-2-(6-methoxy-1H-indole-3-carbonyl)acrylonitrile], the concentration for half-maximal inhibition (IC50) is 14.3 µM in the data set on PC3 (Homo sapiens, PC-3, 48 h); 34 µM with 22Rv1 (Homo sapiens, 22Rv1, 48 h); 10.5 µM with MCF7 (Homo sapiens, MCF7, 48 h); 13.3 µM in the data set on C4-2 (setting [4]); more than 40 µM with HEK293 (Homo sapiens, HEK293, 48 h). Besides, the “cytotoxicity” value in data set [1] is listed as “reduced activity”.

Consider `CCOc1ccc2[nH]cc(C(=O)C(C#N)=Cc3cn(C)c4ccccc34)c2c1` [21h, 2-(5-Ethoxy-1H-indole-3-carbonyl)-3-(1-methyl-1H-indol-3-yl)acrylonitrile], for which the IC50 was determined as 27.3 µM in the data set with PC3 (Homo sapiens, PC-3, 48 h); 5.23 µM in the data set with 22Rv1 (Homo sapiens, 22Rv1, 48 h); 16.8 µM in the data set with MCF7 (Homo sapiens, MCF7, 48 h); 10 µM in the data set on C4-2 (setting [4]); 40 µM in the data set with HEK293 (Homo sapiens, HEK293, 48 h). Besides, the “cytotoxicity” value in data set [1] is “significantly enhanced cytotoxicity”.

Consider `CCOc1ccc2[nH]cc(C(=O)C(C#N)=Cc3cn(CC)c4ccccc34)c2c1` [21i, 2-(5-Ethoxy-1H-indole-3-carbonyl)-3-(1-ethyl-1H-indol-3-yl)acrylonitrile], for which the IC50 was 2.63 µM in the data set with PC3 (Homo sapiens, PC-3, 48 h); 8.9 µM with 22Rv1 (Homo sapiens, 22Rv1, 48 h); 7.38 µM in the data set on MCF7 (Homo sapiens, MCF7, 48 h); 2.2 µM in the data set with C4-2 (setting [4]); more than 40 µM with HEK293 (Homo sapiens, HEK293, 48 h). The “cytotoxicity” value in data set [1] is given as “significantly enhanced cytotoxicity”.

On to `CCCOc1ccc2[nH]cc(C(=O)C(C#N)=Cc3cn(C)c4ccccc34)c2c1` [21k, 3-(1-Methyl-1H-indol-3-yl)-2-(5-propoxy-1H-indole-3-carbonyl)acrylonitrile], for which the IC50 in the data set on PC3 (Homo sapiens, PC-3, 48 h) was 16.1 µM; in the data set with 22Rv1 (Homo sapiens, 22Rv1, 48 h), 28 µM; in the data set with MCF7 (Homo sapiens, MCF7, 48 h), 18.6 µM; with C4-2 (setting [4]), 13.8 µM; in the data set with HEK293 (Homo sapiens, HEK293, 48 h) it was 39.8 µM.

On to `COc1cc2[nH]cc(C(=O)C(C#N)=Cc3cn(C)c4ccccc34)c2cc1OC` [21n, 2-(5,6-Dimethoxy-1H-indole-3-carbonyl)-3-(1-methyl-1H-indol-3-yl)acrylonitrile], for which the half-inhibitory concentration (IC50) is 7.1 µM in the data set on PC3 (Homo sapiens, PC-3, 48 h); 20.5 µM in the data set on 22Rv1 (Homo sapiens, 22Rv1, 48 h); 5.61 µM in the data set on MCF7 (Homo sapiens, MCF7, 48 h); 1.02 µM in the data set with C4-2 (setting [4]); more than 40 µM with HEK293 (Homo sapiens, HEK293, 48 h). In addition, the “cytotoxicity” value in data set [1] is recorded as “improved the selectivity against prostate cancer cell lines”.

In the case of `CCn1cc(C=C(C#N)C(=O)c2c[nH]c3cc(OC)c(OC)cc23)c2ccccc21` [21o, 2-(5,6-Dimethoxy-1H-indole-3-carbonyl)-3-(1-ethyl-1H-indol-3-yl)acrylonitrile], the half-inhibitory concentration (IC50) with PC3 (Homo sapiens, PC-3, 48 h) was 19 µM; in the data set with 22Rv1 (Homo sapiens, 22Rv1, 48 h) it was 26 µM; in the data set with MCF7 (Homo sapiens, MCF7, 48 h), 31.5 µM; in the data set on C4-2 (setting [4]) it was 5.9 µM; with HEK293 (Homo sapiens, HEK293, 48 h) it was more than 40 µM. Moreover, the “cytotoxicity” value in data set [1] was “improved the selectivity against prostate cancer cell lines”.

Take `COc1cc2[nH]cc(C(=O)C(C#N)=Cc3cn(Cc4ccc(Cl)cc4)c4ccccc34)c2cc1OC` [21p, 3-(1-(4-Chlorobenzyl)-1H-indol-3-yl)-2-(5,6-dimethoxy-1H-indole-3-carbonyl)-acrylonitrile]: the IC50 in the data set on PC3 (Homo sapiens, PC-3, 48 h) is more than 40 µM; in the data set with 22Rv1 (Homo sapiens, 22Rv1, 48 h), more than 40 µM; in the data set with MCF7 (Homo sapiens, MCF7, 48 h) it was more than 40 µM; in the data set on C4-2 (setting [4]) it was 31 µM; with HEK293 (Homo sapiens, HEK293, 48 h), more than 40 µM. Further, in data set [1], the “cytotoxicity” value is given as “detrimental for the activity”.

With `COc1ccc(C=C(C#N)C(=O)c2c[nH]c3ccccc23)cc1` [21q, 2-(1H-Indole-3-carbonyl)-3-(4-methoxyphenyl)acrylonitrile], the 50% inhibitory concentration (IC50) in the data set with PC3 (Homo sapiens, PC-3, 48 h) is 37 µM; in the data set on 22Rv1 (Homo sapiens, 22Rv1, 48 h), 28 µM; with MCF7 (Homo sapiens, MCF7, 48 h), 25 µM; in the data set with C4-2 (setting [4]), more than 40 µM; in the data set on HEK293 (Homo sapiens, HEK293, 48 h), more than 40 µM. Moreover, the “cytotoxicity” value in data set [1] is on record as “detrimental for the activity”.

With `COc1ccc(C=C(C#N)C(=O)c2c[nH]c3ccccc23)cc1OC` [21r, 3-(3,4-Dimethoxyphenyl)-2-(1H-indole-3-carbonyl)acrylonitrile], the half-inhibitory concentration (IC50) with PC3 (Homo sapiens, PC-3, 48 h) was 25 µM; with 22Rv1 (Homo sapiens, 22Rv1, 48 h) it was 34 µM; in the data set with MCF7 (Homo sapiens, MCF7, 48 h), more than 40 µM; with C4-2 (setting [4]), more than 40 µM; in the data set on HEK293 (Homo sapiens, HEK293, 48 h), 31 µM. Besides, the “cytotoxicity” value in data set [1] is listed as “detrimental for the activity”.
